Experimental data taken from ChEMBL document CHEMBL2440037, “GluK1 antagonists from 6-(carboxy)phenyl decahydroisoquinoline derivatives. SAR and evaluation of a prodrug strategy for oral efficacy in pain models” (Bioorg Med Chem Lett, 2013).

Tests used:
[1] = target: Glutamate receptor ionotropic, kainate 1 (Homo sapiens, UniProt P39086); test: Binding affinity to GluK1 receptor (unknown origin)
[2] = target: Glutamate receptor 2 (Homo sapiens, UniProt P42262); test: Binding affinity to GluA2 receptor (unknown origin)
[3] = tested on: Rattus norvegicus; test: Antihyperalgesic activity against carrageenan-induced thermal hyperalgesia in po dosed rat; type: functional; details: read-out: MED
Method in brief: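 Rat carrageenan-induced thermal hyperalgesia; amino acid given p.o. as diethyl ester hydrochloride salt at several doses, N = 6 per group; vehicle controls N = 6. Reported as minimal effective dose (MED).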

[4] = tested on: Rattus norvegicus; test: Analgesic activity in rat assessed as reversal of formalin-induced pain at 30 mg/kg, po; type: functional
Method in brief: (§1)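 Rat formalin pain model; amino acid given p.o. as diethyl ester hydrochloride salt at 30 mg/kg (one entry at 100 mg/kg), N = 8–9; vehicle controls N = 8–12. Read-out is % reversal of formalin-induced pain.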

[5] = tested on: Rattus norvegicus; test: Neurotoxicity in po dosed rat assessed as sedative effect by rotorod test; type: toxicity, organism-based; details: in vivo
Method in brief: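 Rotorod test in rats for sedative or ataxic effects; amino acid given p.o. as diethyl ester hydrochloride salt at several doses, N = 8, vehicle controls N = 8; minimal effective dose (MED) reported.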

[6] = AUC (0 to infinity) in Fischer rat at 30 mg/kg, po; type: ADME, organism-based; set-up: time infinity, dose 30 mg/kg, route oral; details: plasma
Method in brief: (§2)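 Fischer rats; amino acid dosed orally as diethyl ester hydrochloride salt, 30 mg/kg (one entry at 10 mg/kg), three rats per time point. Amino acid plasma levels measured: AUC 0 to infinity, Cmax as maximum observed concentration, Tmax as time at Cmax. %F is amino acid exposure after oral ester dosing relative to the amino acid given iv.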

[7] = Cmax in Fischer rat at 30 mg/kg, po; type: ADME, organism-based; set-up: dose 30 mg/kg, route oral; details: in vivo; method in brief: as §2
[8] = Oral bioavailability in Fischer rat at 30 mg/kg; type: ADME, organism-based; details: in vivo; method in brief: as §2
[9] = Tmax in Fischer rat at 30 mg/kg, po; type: ADME, organism-based; set-up: dose 30 mg/kg, route oral; details: in vivo; method in brief: as §2
[10] = tested on: Rattus norvegicus; test: Analgesic activity in rat assessed as reversal of formalin-induced pain at 100 mg/kg, po; type: functional; method in brief: as §1
[11] = Oral bioavailability in Fischer rat at 10 mg/kg; type: ADME, organism-based; details: in vivo; method in brief: as §2
[12] = Tmax in Fischer rat at 10 mg/kg, po; type: ADME, organism-based; set-up: dose 10 mg/kg, route oral; details: in vivo; method in brief: as §2
[13] = AUC (0 to infinity) in Fischer rat at 10 mg/kg, po; type: ADME, organism-based; set-up: time infinity, dose 10 mg/kg, route oral; details: plasma; method in brief: as §2
[14] = Cmax in Fischer rat at 10 mg/kg, po; type: ADME, organism-based; set-up: dose 10 mg/kg, route oral; details: in vivo; method in brief: as §2

Chain of Glutamate receptor ionotropic, kainate 1 (P39086 whole entry): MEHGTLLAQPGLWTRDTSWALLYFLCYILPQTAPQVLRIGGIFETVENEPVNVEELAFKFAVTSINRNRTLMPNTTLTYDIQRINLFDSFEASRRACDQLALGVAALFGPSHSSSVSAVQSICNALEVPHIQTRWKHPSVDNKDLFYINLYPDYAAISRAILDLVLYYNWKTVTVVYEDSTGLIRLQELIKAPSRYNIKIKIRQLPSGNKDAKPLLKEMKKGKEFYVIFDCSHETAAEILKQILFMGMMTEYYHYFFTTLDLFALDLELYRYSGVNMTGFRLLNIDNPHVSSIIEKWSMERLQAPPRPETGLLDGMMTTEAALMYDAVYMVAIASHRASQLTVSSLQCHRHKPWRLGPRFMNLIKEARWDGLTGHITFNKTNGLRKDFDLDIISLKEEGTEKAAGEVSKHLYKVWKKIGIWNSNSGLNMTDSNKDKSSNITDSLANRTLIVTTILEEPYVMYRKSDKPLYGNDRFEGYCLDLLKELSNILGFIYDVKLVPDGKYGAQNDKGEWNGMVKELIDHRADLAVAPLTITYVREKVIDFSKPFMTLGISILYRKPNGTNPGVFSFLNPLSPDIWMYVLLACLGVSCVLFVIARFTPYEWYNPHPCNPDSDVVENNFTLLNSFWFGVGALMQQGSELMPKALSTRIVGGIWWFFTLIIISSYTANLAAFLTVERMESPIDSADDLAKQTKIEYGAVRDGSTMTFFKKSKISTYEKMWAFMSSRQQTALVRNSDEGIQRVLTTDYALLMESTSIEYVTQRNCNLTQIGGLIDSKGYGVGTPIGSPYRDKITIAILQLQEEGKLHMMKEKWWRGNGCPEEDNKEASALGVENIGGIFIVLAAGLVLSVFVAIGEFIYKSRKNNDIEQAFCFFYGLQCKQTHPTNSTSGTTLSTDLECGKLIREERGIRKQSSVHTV
Chain of Glutamate receptor 2 (P42262 whole entry): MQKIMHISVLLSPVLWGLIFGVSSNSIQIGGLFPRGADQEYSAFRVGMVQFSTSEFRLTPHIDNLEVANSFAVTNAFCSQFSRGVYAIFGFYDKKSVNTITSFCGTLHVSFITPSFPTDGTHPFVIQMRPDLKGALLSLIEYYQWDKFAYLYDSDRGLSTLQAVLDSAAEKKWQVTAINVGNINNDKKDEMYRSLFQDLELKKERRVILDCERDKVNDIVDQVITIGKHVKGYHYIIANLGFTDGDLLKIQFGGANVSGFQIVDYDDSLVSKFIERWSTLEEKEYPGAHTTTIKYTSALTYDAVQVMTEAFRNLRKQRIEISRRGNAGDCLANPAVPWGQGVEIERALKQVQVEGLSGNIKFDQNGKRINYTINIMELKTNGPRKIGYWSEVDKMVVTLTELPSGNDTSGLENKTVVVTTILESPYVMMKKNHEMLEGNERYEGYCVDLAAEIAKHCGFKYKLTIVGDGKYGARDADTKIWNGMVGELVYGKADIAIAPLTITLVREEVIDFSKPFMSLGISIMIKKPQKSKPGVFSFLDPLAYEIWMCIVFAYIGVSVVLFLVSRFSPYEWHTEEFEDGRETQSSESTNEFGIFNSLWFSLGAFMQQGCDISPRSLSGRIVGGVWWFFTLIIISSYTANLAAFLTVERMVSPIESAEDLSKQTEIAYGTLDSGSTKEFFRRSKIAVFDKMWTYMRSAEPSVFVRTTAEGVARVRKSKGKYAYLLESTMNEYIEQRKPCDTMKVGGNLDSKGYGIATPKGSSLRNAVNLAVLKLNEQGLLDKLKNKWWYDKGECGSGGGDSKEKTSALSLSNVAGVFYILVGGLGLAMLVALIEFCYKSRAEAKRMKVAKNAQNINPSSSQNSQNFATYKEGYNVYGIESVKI

| SMILES | Ki [1] [µM] | Ki [2] [µM] | also measured |
| --- | --- | --- | --- |
| O=C(O)c1ccc(O[C@H]2CC[C@H]3CN[C@H](C(=O)O)C[C@H]3C2)cc1 | 267 | 913 |  |
| CCOC(=O)c1ccc(Cl)cc1O[C@H]1CC[C@H]2CN[C@H](C(=O)OCC)C[C@H]2C1.Cl |  |  | minimal effective dose [3]: > 10 mg/kg; Activity [4]: 14.9%; MED [5]: > 30 mg/kg; AUC(0-inf) [6]: 9190 ng·h/mL; Cmax [7]: 6450 ng/mL; bioavailability [8]: 32.9%; Tmax [9]: 30 min |
| O=C(O)c1cccc(N[C@H]2CC[C@H]3CN[C@H](C(=O)O)C[C@H]3C2)c1 | 8 | 238 |  |
| O=C(O)c1cc(-c2ccccc2)ccc1O[C@H]1CC[C@H]2CN[C@H](C(=O)O)C[C@H]2C1 | 11 | 172 |  |
| Cc1cccc(C(=O)O)c1O[C@H]1CC[C@H]2CN[C@H](C(=O)O)C[C@H]2C1 | 228 | 818 |  |
| O=C(O)c1ccccc1C[C@H]1CC[C@H]2CN[C@H](C(=O)O)C[C@H]2C1 | 67 | 29600 |  |
| CCOC(=O)c1ccccc1S[C@H]1CC[C@H]2CN[C@H](C(=O)OCC)C[C@H]2C1.Cl |  |  | minimal effective dose [3]: 10 mg/kg; MED [5]: > 100 mg/kg; AUC(0-inf) [6]: 7530 ng·h/mL; Cmax [7]: 2980 ng/mL; bioavailability [8]: 38.8%; Tmax [9]: 30 min; Activity [10]: 49.4% |
| CCOC(=O)c1ccc(C[C@H]2CC[C@H]3CN[C@H](C(=O)OCC)C[C@H]3C2)cc1.Cl |  |  | minimal effective dose [3]: 10 mg/kg; Activity [4]: 13.4%; MED [5]: > 30 mg/kg |
| Cl.O=C(O)c1ccc(C[C@H]2CC[C@H]3CN[C@H](C(=O)O)C[C@H]3C2)cc1 |  | 553 | bioavailability [11]: 62.5%; Tmax [12]: 60 min; AUC(0-inf) [13]: 1510 ng·h/mL; Cmax [14]: 539 ng/mL |
| O=C(O)c1cccc(Cl)c1O[C@H]1CC[C@H]2CN[C@H](C(=O)O)C[C@H]2C1 | 316 | 1470 |  |
| CCOC(=O)c1ccc(-c2ccccc2)cc1O[C@H]1CC[C@H]2CN[C@H](C(=O)OCC)C[C@H]2C1.Cl |  |  | AUC(0-inf) [6]: 7230 ng·h/mL; Cmax [7]: 2700 ng/mL; bioavailability [8]: 22.2%; Tmax [9]: 60 min |
| O=C(O)c1ccc(S[C@H]2CC[C@H]3CN[C@H](C(=O)O)C[C@H]3C2)cc1 | 19 | 418 |  |
| CCOC(=O)c1ccccc1O[C@H]1CC[C@H]2CN[C@H](C(=O)OCC)C[C@H]2C1.Cl |  |  | minimal effective dose [3]: 10 mg/kg; Activity [4]: 21.8%; MED [5]: > 30 mg/kg; AUC(0-inf) [6]: 24700 ng·h/mL; Cmax [7]: 9200 ng/mL; bioavailability [8]: 75.3%; Tmax [9]: 30 min |
| O=C(O)c1ccc(N[C@H]2CC[C@H]3CN[C@H](C(=O)O)C[C@H]3C2)cc1 |  | 1420 |  |

More lines, main results first:

| Ki [1] [µM] | Ki [2] [µM] | SMILES | also measured |
| --- | --- | --- | --- |
| 6 | 44 | O=C(O)c1cccc(O[C@H]2CC[C@H]3CN[C@H](C(=O)O)C[C@H]3C2)c1 |  |
| 5.9 | 89 | Cc1ccc(C(=O)O)c(O[C@H]2CC[C@H]3CN[C@H](C(=O)O)C[C@H]3C2)c1 |  |
| 9.9 | 107 | Cc1ccc(O[C@H]2CC[C@H]3CN[C@H](C(=O)O)C[C@H]3C2)c(C(=O)O)c1 |  |
| 0.8 | 15 | O=C(O)c1ccccc1S[C@H]1CC[C@H]2CN[C@H](C(=O)O)C[C@H]2C1 |  |
| 3.6 | 3.3 | O=C(O)c1cc(Cl)ccc1N[C@H]1CC[C@H]2CN[C@H](C(=O)O)C[C@H]2C1 |  |
| 1.3 | 22 | O=C(O)c1ccc(Cl)cc1S[C@H]1CC[C@H]2CN[C@H](C(=O)O)C[C@H]2C1 |  |
|  | 77 | O=C(O)c1ccccc1N[C@H]1CC[C@H]2CN[C@H](C(=O)O)C[C@H]2C1 |  |
|  | 9 | O=C(O)c1cccc(S[C@H]2CC[C@H]3CN[C@H](C(=O)O)C[C@H]3C2)c1 |  |
| 2.3 | 70 | O=C(O)c1ccccc1O[C@H]1CC[C@H]2CN[C@H](C(=O)O)C[C@H]2C1 |  |
| 16 | 149 | O=C(O)c1cccc(C[C@H]2CC[C@H]3CN[C@H](C(=O)O)C[C@H]3C2)c1 |  |
| 3.7 | 42 | O=C(O)c1cc(Cl)ccc1S[C@H]1CC[C@H]2CN[C@H](C(=O)O)C[C@H]2C1 |  |
| 19 | 87 | COc1ccc(O[C@H]2CC[C@H]3CN[C@H](C(=O)O)C[C@H]3C2)c(C(=O)O)c1 |  |
| 6.2 | 111 | COc1ccc(C(=O)O)c(O[C@H]2CC[C@H]3CN[C@H](C(=O)O)C[C@H]3C2)c1 |  |
| 2.1 | 151 | O=C(O)c1ccc(Cl)cc1O[C@H]1CC[C@H]2CN[C@H](C(=O)O)C[C@H]2C1 |  |
| 1.5 | 19 | O=C(O)c1cc(Cl)ccc1O[C@H]1CC[C@H]2CN[C@H](C(=O)O)C[C@H]2C1 |  |
| 9.7 | 93 | O=C(O)c1c(F)cccc1O[C@H]1CC[C@H]2CN[C@H](C(=O)O)C[C@H]2C1 |  |
| 0.5 | 8.8 | O=C(O)c1ccc(-c2ccccc2)cc1O[C@H]1CC[C@H]2CN[C@H](C(=O)O)C[C@H]2C1 |  |
